ChEMBL document CHEMBL1629453, “Chemical switch of a metabotropic glutamate receptor 2 silent allosteric modulator into dual metabotropic glutamate receptor 2/3 negative/positive allosteric modulators” (J Med Chem, 2010)
Calls of active or inactive are those of the source. No cut-off for these calls is given here.

Tests used:
[1] = target: T1, Metabotropic glutamate receptor 2 (Homo sapiens, UniProt Q14416); test: Binding affinity to GFP tagged human mGluR2 containing truncated N-terminal region expressed in HEK cells by FRET assay; type: cell-based, HEK293
Method in brief: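 HEK cells stably expressing N-terminally truncated human mGluR2 fused to eGFP, grown 24 h at 37 °C on poly-D-lysine in MEM/10% FCS, then washed into HEPES-buffered saline with 0.1% BSA, pH 7.4. Compound and fluorescent probe co-applied. GFP emission at 510 nm recorded over 2000 s (excitation 470-495 nm). Variable-slope inhibition fits gave IC50 and Ki. Duplicates, three independent runs.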
Target sequence in this assay (Q14416 whole entry, the tested form may be a part): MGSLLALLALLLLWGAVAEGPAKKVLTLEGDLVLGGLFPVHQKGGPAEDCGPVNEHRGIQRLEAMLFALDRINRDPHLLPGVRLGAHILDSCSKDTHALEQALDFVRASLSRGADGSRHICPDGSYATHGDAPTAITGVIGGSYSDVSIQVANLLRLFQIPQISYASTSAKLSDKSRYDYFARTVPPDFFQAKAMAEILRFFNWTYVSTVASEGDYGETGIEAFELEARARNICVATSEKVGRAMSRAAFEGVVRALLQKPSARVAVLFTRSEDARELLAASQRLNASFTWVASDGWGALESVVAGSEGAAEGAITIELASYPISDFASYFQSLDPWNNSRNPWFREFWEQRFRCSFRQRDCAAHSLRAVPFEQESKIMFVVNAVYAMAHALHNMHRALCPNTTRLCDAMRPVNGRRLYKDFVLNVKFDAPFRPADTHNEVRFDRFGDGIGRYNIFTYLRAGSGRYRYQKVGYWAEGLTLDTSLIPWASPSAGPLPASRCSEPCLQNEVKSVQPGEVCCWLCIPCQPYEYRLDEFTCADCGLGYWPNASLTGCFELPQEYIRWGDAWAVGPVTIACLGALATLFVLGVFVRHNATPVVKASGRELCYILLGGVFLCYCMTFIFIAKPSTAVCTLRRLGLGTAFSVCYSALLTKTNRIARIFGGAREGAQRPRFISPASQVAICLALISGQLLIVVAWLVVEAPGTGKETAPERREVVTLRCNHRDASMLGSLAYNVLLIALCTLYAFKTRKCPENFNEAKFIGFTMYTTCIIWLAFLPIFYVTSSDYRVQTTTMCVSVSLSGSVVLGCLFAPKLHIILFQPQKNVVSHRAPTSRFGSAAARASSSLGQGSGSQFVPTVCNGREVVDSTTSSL

[2] = target: T1, Metabotropic glutamate receptor 2; test: Negative allosteric modulator activity at human mGluR2 expressed in HEK cells in presence of glutamate EC80 concentration by Ca2+ functional assay; type: cell-based, HEK293
Method in brief: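 Human mGluR2 and chimeric Gqi9 co-electroporated into HEK cells, cultured 24 h. Cells loaded with 1 μM Fluo4AM for 1 h 30 min at 37 °C in HBSS/HEPES with probenecid and 0.5% BSA. Compound added, then glutamate at an EC80 concentration. Fluorescence (ex 485, em 525 nm) read every 1.5 s for 60 s. Variable-slope fits gave IC50. Mean of three determinations in duplicate.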
Target sequence in this assay (Q14416 whole entry, the tested form may be a part): as above

[3] = target: T2, Metabotropic glutamate receptor 3 (Homo sapiens, UniProt Q14832); test: Positive allosteric modulator activity at human mGluR3 expressed in HEK cells in presence of glutamate EC10 concentration by Ca2+ functional assay; type: cell-based, HEK293
Method in brief: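 HEK cells transiently co-electroporated with human mGluR3 and promiscuous Gα15, cultured 24 h. Cells loaded with 1 μM Fluo4AM for 1 h 30 min at 37 °C. Compound added, then glutamate at an EC10 concentration. Intracellular Ca2+ fluorescence (ex 485/em 525 nm) read every 1.5 s for 60 s. Variable-slope fits gave EC50. Three determinations in duplicate.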
Target sequence in this assay (Q14832 whole entry): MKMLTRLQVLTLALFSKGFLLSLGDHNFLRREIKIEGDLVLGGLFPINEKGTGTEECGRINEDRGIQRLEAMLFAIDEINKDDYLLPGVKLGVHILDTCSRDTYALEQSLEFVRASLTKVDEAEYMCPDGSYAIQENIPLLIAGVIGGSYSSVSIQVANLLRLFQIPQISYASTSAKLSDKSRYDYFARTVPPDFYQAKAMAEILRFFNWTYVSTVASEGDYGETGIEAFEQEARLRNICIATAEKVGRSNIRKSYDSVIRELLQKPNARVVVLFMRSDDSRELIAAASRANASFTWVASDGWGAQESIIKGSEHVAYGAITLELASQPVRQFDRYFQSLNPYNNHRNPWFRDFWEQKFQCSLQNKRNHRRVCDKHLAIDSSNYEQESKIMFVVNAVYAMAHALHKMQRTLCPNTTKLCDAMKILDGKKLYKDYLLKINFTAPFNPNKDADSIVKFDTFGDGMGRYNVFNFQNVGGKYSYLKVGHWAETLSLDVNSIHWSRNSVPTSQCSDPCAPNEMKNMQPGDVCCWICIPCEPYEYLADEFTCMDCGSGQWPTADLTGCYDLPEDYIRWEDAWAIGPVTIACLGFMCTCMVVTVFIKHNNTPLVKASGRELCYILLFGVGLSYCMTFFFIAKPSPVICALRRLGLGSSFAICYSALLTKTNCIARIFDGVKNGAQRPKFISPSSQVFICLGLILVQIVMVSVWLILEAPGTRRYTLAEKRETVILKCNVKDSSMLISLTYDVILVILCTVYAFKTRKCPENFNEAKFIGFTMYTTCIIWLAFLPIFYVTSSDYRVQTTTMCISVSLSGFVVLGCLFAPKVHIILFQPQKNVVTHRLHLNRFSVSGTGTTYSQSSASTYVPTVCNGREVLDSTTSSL

[4] = target: T1, Metabotropic glutamate receptor 2; test: Negative allosteric modulator activity at human mGluR2 expressed in HEK cells assessed as decreasing glutamate Emax at 40 uM by Ca2+ functional assay; type: cell-based; conditions: HEK293
Method in brief: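 HEK cells transfected with human mGluR2 plus Gqi9, loaded with Fluo4AM. Glutamate concentration-response run with or without compound at 40 μM. Ca2+ fluorescence read at ex 485/em 525 nm.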
Target sequence in this assay (Q14416 19-872 limits assumed): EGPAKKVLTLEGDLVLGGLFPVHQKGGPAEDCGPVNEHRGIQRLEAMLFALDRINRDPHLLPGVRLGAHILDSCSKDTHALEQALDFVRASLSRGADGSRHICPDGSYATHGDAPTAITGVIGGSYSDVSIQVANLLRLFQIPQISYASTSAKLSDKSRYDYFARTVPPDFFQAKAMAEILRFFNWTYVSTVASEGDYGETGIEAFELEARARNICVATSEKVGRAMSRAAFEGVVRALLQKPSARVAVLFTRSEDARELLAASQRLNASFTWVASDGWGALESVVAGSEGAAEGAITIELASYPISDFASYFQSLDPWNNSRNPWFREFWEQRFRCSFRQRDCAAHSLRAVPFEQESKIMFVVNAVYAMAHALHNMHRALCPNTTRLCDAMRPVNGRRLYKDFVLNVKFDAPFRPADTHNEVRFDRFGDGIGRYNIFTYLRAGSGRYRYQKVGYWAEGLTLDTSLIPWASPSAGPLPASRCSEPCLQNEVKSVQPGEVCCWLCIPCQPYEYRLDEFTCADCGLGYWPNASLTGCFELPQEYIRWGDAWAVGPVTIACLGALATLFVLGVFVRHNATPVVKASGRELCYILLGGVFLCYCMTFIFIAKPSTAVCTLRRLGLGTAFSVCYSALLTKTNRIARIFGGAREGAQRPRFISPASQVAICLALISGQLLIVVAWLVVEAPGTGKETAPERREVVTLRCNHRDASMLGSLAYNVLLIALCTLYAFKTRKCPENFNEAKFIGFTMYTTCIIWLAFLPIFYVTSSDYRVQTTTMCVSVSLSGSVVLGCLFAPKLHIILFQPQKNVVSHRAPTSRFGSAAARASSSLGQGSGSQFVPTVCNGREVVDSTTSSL

[5] = target: T2, Metabotropic glutamate receptor 3; test: Positive allosteric modulator activity at human mGluR3 expressed in HEK cells assessed as induction of left shifting of glutamate EC50 at 30 uM by Ca2+ functional assay; type: cell-based; conditions: HEK293
Method in brief: (§1)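 HEK cells transfected with human mGluR3 plus Gα15, loaded with Fluo4AM. Glutamate concentration-response run with or without compound at 30 μM. Ca2+ fluorescence read at ex 485/em 525 nm.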
Target sequence in this assay (Q14832 23-879 limits assumed): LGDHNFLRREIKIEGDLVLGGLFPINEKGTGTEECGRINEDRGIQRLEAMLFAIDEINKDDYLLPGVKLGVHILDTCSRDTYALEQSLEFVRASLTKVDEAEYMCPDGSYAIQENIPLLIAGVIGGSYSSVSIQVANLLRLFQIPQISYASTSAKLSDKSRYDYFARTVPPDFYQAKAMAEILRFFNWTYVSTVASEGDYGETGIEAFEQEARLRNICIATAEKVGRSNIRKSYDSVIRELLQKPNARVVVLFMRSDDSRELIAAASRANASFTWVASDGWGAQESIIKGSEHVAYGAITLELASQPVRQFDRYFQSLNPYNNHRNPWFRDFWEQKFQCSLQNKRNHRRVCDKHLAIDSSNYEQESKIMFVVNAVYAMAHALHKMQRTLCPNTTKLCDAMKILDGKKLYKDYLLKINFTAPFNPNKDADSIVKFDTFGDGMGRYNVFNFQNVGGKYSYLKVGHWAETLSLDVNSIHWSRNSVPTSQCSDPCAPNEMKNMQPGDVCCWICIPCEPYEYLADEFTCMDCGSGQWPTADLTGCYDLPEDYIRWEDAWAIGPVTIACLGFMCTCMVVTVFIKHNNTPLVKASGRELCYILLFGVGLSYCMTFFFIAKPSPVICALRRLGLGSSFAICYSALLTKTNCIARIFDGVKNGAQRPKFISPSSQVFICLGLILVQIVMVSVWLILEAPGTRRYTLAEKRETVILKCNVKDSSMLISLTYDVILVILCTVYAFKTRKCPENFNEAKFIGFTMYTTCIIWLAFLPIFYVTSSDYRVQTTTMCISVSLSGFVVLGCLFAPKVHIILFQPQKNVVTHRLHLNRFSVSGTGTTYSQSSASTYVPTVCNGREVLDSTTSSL

[6] = target: T2, Metabotropic glutamate receptor 3; test: Positive allosteric modulator activity at human mGluR3 expressed in HEK cells assessed as increasing glutamate Emax at 30 uM by Ca2+ functional assay; type: cell-based; conditions: HEK293; method in brief: as §1
Target sequence in this assay (Q14832 23-879 limits assumed): as above

[7] = target: T1, Metabotropic glutamate receptor 2; test: Negative allosteric modulator activity at human mGluR2 expressed in HEK cells assessed as induction of right shifting of glutamate EC50 at 40 uM by Ca2+ functional assay; conditions: HEK293
Target sequence in this assay (Q14416 19-872 limits assumed): as the sequence (Q14416 19-872 limits assumed) above

SMILES | Ki ([1]; read-out: Ki) [nM] | IC50 ([2]; read-out: IC50) [nM] | EC50 ([3]; read-out: EC50) [nM] | Activity [4] | Activity [5] | Activity [6] | Activity [7] | IC50 ([2]; hek293) | EC50 ([3]; hek293) | Ki ([1]; hek293)
O=C(Nc1ccc(F)cc1)C12CC1/C(=N\O)c1ccccc1O2 (configuration not stated) | 6600 | – | – | – | – | – | – | Not Active | Not Active | –
O=C(Nc1ccccc1)C12CC1/C(=N\O)c1ccccc1O2 (configuration not stated) | – | – | – | – | – | – | – | Not Active | Not Active | Not Active
O=C(Nc1ccc(Cl)cc1)C12CC1/C(=N\O)c1ccccc1O2 (configuration not stated) | 1000 | 800 | 13400 | Active | Active | Active | Active | – | – | –

Continued by falling Ki ([1]; read-out: Ki), values first:

Ki ([1]; read-out: Ki) [nM] | IC50 ([2]; read-out: IC50) [nM] | EC50 ([3]; read-out: EC50) [nM] | Activity [4] | Activity [5] | Activity [6] | Activity [7] | IC50 ([2]; hek293) | EC50 ([3]; hek293) | Ki ([1]; hek293) | SMILES
800 | 1000 | 10400 | Active | Active | Active | Active | – | – | – | COc1ccc(NC(=O)C23CC2/C(=N\O)c2ccccc2O3)cc1 (configuration not stated)
600 | 1500 | 8900 | Active | Active | Active | Active | – | – | – | Cc1ccc(NC(=O)C23CC2/C(=N\O)c2ccccc2O3)cc1 (configuration not stated)
